Compound activity (PubChem BioAssay)
The list is not random: actives were taken first. Their share in the collection is about 3.5%.
RGS4 block: inhibitors of human RGS4; HEK293 M3R/RGS4 inducible, Fluo-4 calcium flux; hits give high values; triggered by carbachol at its EC20; P49798; 0.45% of 310,000 active; B-score at 10 µM; AID 463165;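 active means B-score, a plate-corrected calcium signal, over three deviations above library mean, with baseline fluorescence within five deviations of library mean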;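 further: RGS4 expression induced by doxycycline in cells with stable M3 receptor; B-score is computed from the integrated fluorescence ratio over baseline after carbachol; higher B-score means a larger calcium signal and so more RGS4 inhibition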
Target sequence (P49798 whole entry, looked up): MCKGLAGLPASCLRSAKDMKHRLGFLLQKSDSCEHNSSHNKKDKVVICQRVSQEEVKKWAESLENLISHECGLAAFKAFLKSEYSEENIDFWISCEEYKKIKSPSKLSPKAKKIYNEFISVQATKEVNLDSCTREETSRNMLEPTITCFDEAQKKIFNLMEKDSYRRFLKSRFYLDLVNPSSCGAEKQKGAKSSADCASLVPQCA
MrgX1 agonist: human MrgX1 receptor agonism, primary screen; MrgX1-HEK293 cells, Fluo-4 calcium fluorescence, agonist mode; hits give high values; 0.44% of 310,000 active; AID 588627; B-score at 10 µM;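 active means calcium response B-score plate-corrected fluorescence ratio at least 3 library SD, with starting fluorescence B-score inside 5 SD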
Target sequence (Q96LB2 whole entry, looked up): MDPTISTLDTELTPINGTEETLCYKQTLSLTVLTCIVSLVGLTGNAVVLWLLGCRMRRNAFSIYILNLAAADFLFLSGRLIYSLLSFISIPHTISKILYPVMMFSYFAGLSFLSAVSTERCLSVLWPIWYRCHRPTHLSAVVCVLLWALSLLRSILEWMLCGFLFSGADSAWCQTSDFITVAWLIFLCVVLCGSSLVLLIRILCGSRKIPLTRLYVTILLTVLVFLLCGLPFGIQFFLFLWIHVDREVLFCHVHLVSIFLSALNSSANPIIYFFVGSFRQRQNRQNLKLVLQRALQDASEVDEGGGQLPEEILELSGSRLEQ
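System: HEK293 cells stably expressing human MrgX1 receptor; Dosing: test compound in the initial addition of three; Schedule: overnight plating, then 30 min 37 °C plus 30 min room-temperature dye loading; Detection: kinetic calcium dye fluorescence, Fluo-4 NW; Controls: per-plate positive and negative controls for Z′ factor.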
MrgX1 antagonist: human MrgX1 receptor antagonism, primary screen; B-score at 10 µM; 1.3% of 310,000 active; MRGX1-HEK293 calcium flux, Fluo-4, BAM8-22 antagonism; hits give low values;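 active means calcium-response B-score plate-corrected more than 3 library SD below zero, starting fluorescence within 5 deviations, no agonist response on first addition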;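 further: peak minus trough fluorescence over baseline after final BAM8-22 challenge near maximal dose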
MrgX1 PAM: human MrgX1 positive allosteric modulation, primary screen; Q96LB2; MrgX1-HEK293, Fluo-4 calcium flux, FDSS; hits give high values; B-score at 10 µM; 0.63% of 310,000 active; AID 588675;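 active means plate-corrected calcium response at least 3 library SD above typical, normal starting fluorescence, not activating the receptor alone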;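 further: compound read alongside a low EC10 to EC30 dose of BAM8-22 agonist; peak minus trough fluorescence over baseline measured at the second addition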
RGS4 act: potentiators or activators of RGS4; AID 463111; 0.92% of 310,000 active; HEK293 M3R/inducible RGS4, carbachol calcium flux Fluo4; hits give low values; B-score at 10 µM;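 active means B-score of the integrated calcium signal more than 4 SD below the library mean, with starting fluorescence not abnormally high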;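 further: negative B-score means reduced calcium response which marks RGS4 activation or potentiation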
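Also added: carbachol at ECmax as muscarinic agonist stimulus; Assay system: HEK293 cells with stable M3R and inducible RGS4; Timing: overnight RGS4 induction, 30 min dye load 37 °C, 20 min compound RT; Measured by: Fluo4-AM (2 µM) calcium-flux fluorescence, kinetic read.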
MrgX1 antag conf: reconfirmed antagonist of human MrgX1 receptor signaling; MrgX1-HEK293, BAM8-22 calcium flux, Fluo-4; hits give low values; 19% of 2,300 active; remaining BAM8-22 calcium response % of control (hits give low values), % at 10 µM; shares compounds with MrgX1 antagonist;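 active means remaining agonist calcium response no higher than 100% minus 3 SD of agonist-only control wells, with starting fluorescence near control levels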;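 further: agonist BAM8-22 given at a near maximal EC90 to ECmax level; peak minus minimum fluorescence divided by baseline after agonist addition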
HEK293 Ca flux: MrgX1 antagonist counter-screen hit in parental HEK293 cells. fluorescence ratio F(max-min)/F0 at 10 µM. AID 624111. 2% of 4,000 active. shares compounds with MrgX1 antagonist. Fluo-4 calcium fluorescence, FDSS;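 active means duplicate-averaged calcium fluorescence ratio at least three times the standard deviation of buffer wells, a nonspecific response in parental cells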
HEK293 Ca counter: counter-screen for MrgX1 allosteric activators: effect in parental HEK293 cells | AID 624114 | parental HEK293 calcium flux, Fluo-4 fluorescence ratio; hits give high values | 0.4% of 4,000 active | shares compounds with MrgX1 antagonist | fluorescence ratio F(max-min)/F0 at 10 µM;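 active means calcium fluorescence ratio, averaged over duplicates, at least 3 SD of the buffer-well ratio, meaning a nonspecific response in receptor-free cells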;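 further: untransfected parental HEK293 lacking MrgX1 used as counterscreen for MrgX1 allosteric activators; fluorescence change taken during the second addition on a kinetic imager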
HEK293 Ca cntr2: MrgX1 activator counter-screen hit in parental HEK293 cells | shares compounds with MrgX1 antagonist | Fluo-4 calcium fluorescence (FDSS); hits give high values | fluorescence ratio F(max-min)/F0 at 10 µM | 8.7% of 4,000 active;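 active means calcium fluorescence ratio at least three times the spread of buffer wells, meaning a non-specific response in parental cells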
Active calls of the source: *.

How did Cc1ccc2[nH]c(=O)c(C(c3nnnn3C3CCCC3)N(Cc3cccnc3)Cc3ccco3)cc2c1 (centres undefined) do in these assays?
RGS4 block: inactive; MrgX1 agonist: inactive; MrgX1 antagonist: inactive; MrgX1 PAM: inactive; RGS4 act: inactive

What do the screens show for `C=CCN(c1ccccc1)S(=O)(=O)c1cc2c(cc1C)N(C)CCO2`?
RGS4 block: inactive; MrgX1 agonist: inactive; MrgX1 antagonist: inactive; MrgX1 PAM: inactive; RGS4 act: inactive

What do the screens show for `CNCc1ccccc1OCC(=O)Nc1ccccc1`?
RGS4 block: inactive; MrgX1 agonist: inactive; MrgX1 antagonist: -4.59*; MrgX1 PAM: inactive; RGS4 act: inactive; MrgX1 antag conf: inactive; HEK293 Ca flux: inactive; HEK293 Ca counter: inactive; HEK293 Ca cntr2: inactive

How did O=C1NC2(CCN(Cc3ccccc3)CC2)Oc2ccccc21 do in these assays?
RGS4 block: inactive; MrgX1 agonist: inactive; MrgX1 antagonist: inactive; MrgX1 PAM: inactive; RGS4 act: inactive

Results for Cc1ccccc1NC(=O)C(C)OC(=O)c1ccccc1C(=O)N(C)c1ccccc1 (centres undefined) ?
RGS4 block: inactive; MrgX1 agonist: inactive; MrgX1 antagonist: -5.74*; MrgX1 PAM: inactive; RGS4 act: inactive; MrgX1 antag conf: inactive; HEK293 Ca flux: inactive; HEK293 Ca counter: inactive; HEK293 Ca cntr2: inactive

How did Cc1ccc(S(=O)(=O)NCCC(=O)N2CCCCCCC2)cc1C do in these assays?
RGS4 block: inactive; MrgX1 agonist: inactive; MrgX1 antagonist: -4.75*; MrgX1 PAM: inactive; RGS4 act: inactive; MrgX1 antag conf: inactive; HEK293 Ca flux: inactive; HEK293 Ca counter: inactive; HEK293 Ca cntr2: inactive

Results for O=C(CCS(=O)(=O)c1ccccc1)Nc1cccc(-c2nc3ccccc3s2)c1 ?
RGS4 block: inactive; MrgX1 agonist: inactive; MrgX1 antagonist: -6.25*; MrgX1 PAM: inactive; RGS4 act: inactive; MrgX1 antag conf: 83.9%*; HEK293 Ca flux: inactive; HEK293 Ca counter: inactive; HEK293 Ca cntr2: inactive

What do the screens show for `COc1ccc(-c2cc(=O)oc3cc(OCC(=O)Nc4ccc(CCO)cc4)ccc23)cc1`?
RGS4 block: inactive; MrgX1 agonist: inactive; MrgX1 antagonist: inactive; MrgX1 PAM: inactive; RGS4 act: inactive

Results for O=C(NCc1ccccc1)c1cccc(COc2ccc(Cl)cc2)c1 ?
RGS4 block: inactive; MrgX1 agonist: inactive; MrgX1 antagonist: inactive; MrgX1 PAM: inactive; RGS4 act: inactive

What do the screens show for `Cc1cc(C)cc(-c2nnc(SCC(=O)N3CCN(C(=O)c4ccco4)CC3)o2)c1`?
RGS4 block: inactive; MrgX1 agonist: inactive; MrgX1 antagonist: -6.31*; MrgX1 PAM: inactive; RGS4 act: inactive; MrgX1 antag conf: inactive; HEK293 Ca flux: inactive; HEK293 Ca counter: inactive; HEK293 Ca cntr2: inactive

How did CC1(c2ccccc2)NC(=O)N(CC(=O)Nc2ccc3c(c2)OCO3)C1=O (centres undefined) do in these assays?
RGS4 block: inactive; MrgX1 agonist: inactive; MrgX1 antagonist: inactive; MrgX1 PAM: inactive; RGS4 act: inactive

Results for O=c1cc(NS(=O)(=O)c2ccccc2)nc(SCc2c(Cl)cccc2Cl)[nH]1 ?
RGS4 block: inactive; MrgX1 agonist: inactive; MrgX1 antagonist: -5.14*; MrgX1 PAM: inactive; RGS4 act: inactive; MrgX1 antag conf: inactive; HEK293 Ca flux: inactive; HEK293 Ca counter: inactive; HEK293 Ca cntr2: inactive

How did N#CCCCSc1nnnn1-c1cccc(Cl)c1 do in these assays?
RGS4 block: inactive; MrgX1 agonist: inactive; MrgX1 antagonist: -5.85*; MrgX1 PAM: inactive; RGS4 act: inactive; MrgX1 antag conf: inactive; HEK293 Ca flux: inactive; HEK293 Ca counter: inactive; HEK293 Ca cntr2: inactive
